This is an account of results in ChEMBL document CHEMBL4382264, “Melanogenesis-Inhibitory and Cytotoxic Activities of Triterpene Glycoside Constituents from the Bark of Albizia procera” (J Nat Prod, 2018).

Molecules are shown by their SMILES.

By IC50 is commonly meant the concentration at which inhibition is half-maximal.

One data set relates to A549. Nature of the data set: Cytotoxicity against human A549 cells assessed as reduction in cell viability after 48 hrs by MTT assay. The class given is functional, cell-based. The following applies: A549, 48 h. In outline: (§1)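 Cells exposed to compounds from 1 × 10−4 to 1 × 10−6 M for 48 h. Viability read by MTT. IC50 derived from five concentrations, each run in triplicate.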
On the technique in general: Formazan colour is commonly taken as a measure of viable cells.

A further data set concerns AZ-521 cell line. Nature of the data set: Cytotoxicity against human AZ-521 cells assessed as reduction in cell viability after 48 hrs by MTT assay. As to conditions: AZ-521, 48 h. The class given is functional, cell-based. In outline: as §1
Data set [1] has as its system B16-F10. Nature of the data set: Selectivity index, ratio of compound effect for cytotoxicity against non-stimulated mouse B16F10 cells assessed as cell viability at 100 uM to compound effect for inhibition of alpha-MSH-stimulated melanogenesis in mouse B16F10 cells assessed as melanin content at 100 uM.
Data set [2] is described as follows: Selectivity index, ratio of IC50 for human […] cells to IC50 for human A549 cells. In outline:
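Selectivity index equals the IC50 against WI38 normal cells divided by the IC50 against A549 cells.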

For a further data set, the system named is WI-38. Description: Cytotoxicity against human WI38 cells assessed as reduction in cell viability after 48 hrs by MTT assay. The class given is cell-based. As to conditions: WI-38, 48 h. In outline:
as §1

The next data set relates to HL-60. Description: Cytotoxicity against human HL60 cells assessed as reduction in cell viability after 48 hrs by MTT assay. The class given is functional, cell-based. As to conditions: HL-60, 48 h. An outline of the steps: as §1
The next data set deals with SK-BR-3. Description: Cytotoxicity against human SKBR3 cells assessed as reduction in cell viability after 48 hrs by MTT assay. The class given is functional, cell-based. The following applies: SK-BR-3, 48 h. An outline of the steps:
as §1

The subject of data set [3] is B16-F10. Nature of the data set: Inhibition of alpha-MSH-stimulated melanogenesis in mouse B16F10 cells assessed as melanin content at 10 uM measured after 48 hrs relative to control. The class given is functional. More on the design: scale not given: the % may be the effect or the level left. An outline of the steps:
(§2)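 B16F10 cells treated with test sample plus 0.10 μM α-MSH for 48 h. Melanin solubilized in 2 N NaOH–10% DMSO and read at 405 nm. Expressed as % of DMSO-treated cells (DMSO 2 μL·mL−1). Mean ± SD, n = 3.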

For data set [4], the system named is B16-F10. Description: Selectivity index, ratio of compound effect for cytotoxicity against non-stimulated mouse B16F10 cells assessed as cell viability at 10 uM to compound effect for inhibition of alpha-MSH-stimulated melanogenesis in mouse B16F10 cells assessed as melanin content at 10 uM.
Data set [5] in a line: Cytotoxicity against non-stimulated mouse B16F10 cells assessed as cell viability at 10 uM relative to control. The class given is cell-based, B16-F10. The following applies: read-out: Activity. In outline: (§3)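 B16 melanoma cells tested for viability at 10 or 100 μM. Absorbance read at 570 nm (test) minus 630 nm (reference). Expressed as % of DMSO control (DMSO 2 μL·mL−1). Mean ± SD, n = 3.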

Data set [6] has as its system B16-F10. Nature of the data set: Inhibition of alpha-MSH-stimulated melanogenesis in mouse B16F10 cells assessed as melanin content at 100 uM measured after 48 hrs relative to control. The class given is functional. Also noted: scale not given: the % may be the effect or the level left. In outline:
as §2

The nature of data set [7]: Cytotoxicity against non-stimulated mouse B16F10 cells assessed as cell viability at 100 uM relative to control. The class given is cell-based, B16-F10. The following applies: read-out: Activity. In outline:
as §3

Consider `C=C[C@@](C)(O)CC/C=C(\C)C(=O)O[C@H]1[C@H](O)[C@@H](O)[C@H](O[C@](C)(C=C)CCCC(C)C(=O)O[C@H]2C[C@]3(C(=O)O[C@@H]4O[C@H](CO)[C@@H](O)[C@H](O)[C@H]4O[C@@H]4O[C@@H](C)[C@H](O[C@@H]5O[C@@H](CO)[C@H](O)[C@H]5O)[C@@H](O[C@@H]5O[C@H](CO)[C@@H](O)[C@H](O)[C@H]5O)[C@H]4O)CC[C@]4(C)C(=CC[C@@H]5[C@@]6(C)CC[C@H](O[C@@H]7O[C@H](CO[C@@H]8OC[C@H](O)[C@H](O)[C@H]8O[C@@H]8OC[C@@H](O)[C@H](O)[C@H]8O)[C@@H](O)[C@H](O)[C@H]7O[C@@H]7O[C@H](CO)[C@@H](O)[C@H](O)[C@H]7O)C(C)(C)[C@@H]6CC[C@]54C)[C@@H]3CC2(C)C)O[C@@H]1C` (some centres undefined), for which the half-inhibitory concentration (IC50) stood at 660 nM in the data set with A549; 400 nM in the data set on AZ-521 cell line; 2200 nM in the data set on WI-38; 500 nM in the data set with HL-60; 1100 nM with SK-BR-3. Also, the Ratio came to 0.74 with B16-F10 [1] and 0.81 with B16-F10 [4]. Besides, in data set [2], the “Ratio IC50” value came to 3.4. Also, the Activity in the data set with B16-F10 [3] turned out to be 89.2%; with B16-F10 [6], 75.2%. In [5], the viability at 10 µM came out at 110%. The viability at 100 µM in [7] came to 102%.
Turning to `C=C[C@@](C)(O)CC/C=C(\C)C(=O)O[C@H]1[C@H](O)[C@@H](O)[C@H](O[C@](C)(C=C)CCCC(C)C(=O)O[C@H]2C[C@]3(C(=O)O[C@@H]4O[C@H](CO)[C@@H](O)[C@H](O)[C@H]4O[C@@H]4O[C@@H](C)[C@H](O[C@@H]5O[C@@H](CO)[C@H](O)[C@H]5O)[C@@H](O[C@@H]5O[C@H](CO)[C@@H](O)[C@H](O)[C@H]5O)[C@H]4O)CC[C@]4(C)C(=CC[C@@H]5[C@@]6(C)CC[C@H](O[C@@H]7O[C@H](CO[C@@H]8O[C@H](C)[C@H](O)[C@H](O)[C@H]8O[C@@H]8OC[C@@H](O)[C@H](O)[C@H]8O)[C@@H](O)[C@H](O)[C@H]7O[C@@H]7O[C@H](CO)[C@@H](O)[C@H](O)[C@H]7O)C(C)(C)[C@@H]6CC[C@]54C)[C@@H]3CC2(C)C)O[C@@H]1C` (some centres undefined), the half-maximal inhibitory concentration (IC50) in the data set on A549 is 1800 nM; with AZ-521 cell line it was 600 nM; in the data set on WI-38, 4800 nM; with HL-60, 600 nM; in the data set with SK-BR-3, 2600 nM. Moreover, the Ratio in the data set with B16-F10 [1] is given as 0.77; with B16-F10 [4], 0.79. Besides, in data set [2], the “Ratio IC50” value was 2.7. Moreover, the Activity turned out to be 86.5% in the data set with B16-F10 [3] and 79.6% in the data set with B16-F10 [6]. Further, in data set [5], the viability at 10 µM was 110%. In addition, the viability at 100 µM in data set [7] turned out to be 104%.
For the compound `C=C[C@@](C)(O)CC/C=C(\C)C(=O)O[C@H]1[C@H](O)[C@@H](O)[C@H](O[C@](C)(C=C)CCCC(C)C(=O)O[C@H]2C[C@]3(C(=O)O[C@@H]4O[C@H](CO)[C@@H](O)[C@H](O)[C@H]4O[C@@H]4O[C@@H](C)[C@H](O[C@@H]5O[C@@H](CO)[C@H](O)[C@H]5O)[C@@H](O[C@@H]5O[C@H](CO)[C@@H](O)[C@H](O)[C@H]5O)[C@H]4O)[C@H](O)C[C@]4(C)C(=CC[C@@H]5[C@@]6(C)CC[C@H](O[C@@H]7O[C@H](CO[C@@H]8OC[C@H](O)[C@H](O)[C@H]8O[C@@H]8OC[C@@H](O)[C@H](O)[C@H]8O)[C@@H](O)[C@H](O)[C@H]7O)C(C)(C)[C@@H]6CC[C@]54C)[C@@H]3CC2(C)C)O[C@@H]1C` (some centres undefined), the IC50 worked out at 1000 nM with A549; 1200 nM in the data set with AZ-521 cell line; 8300 nM in the data set with WI-38; 900 nM in the data set with HL-60; 800 nM with SK-BR-3. Besides, the Ratio in the data set on B16-F10 [1] amounted to 0.77; with B16-F10 [4], 0.81. In addition, the “Ratio IC50” value in data set [2] is 8.2. The Activity in the data set on B16-F10 [3] was 86.2%; in the data set with B16-F10 [6], 80%. The viability at 10 µM in [5] was determined as 107%. Besides, in [7], the viability at 100 µM came to 104%.
For `C=C[C@@](C)(O)CC/C=C(\C)C(=O)O[C@H]1[C@H](O)[C@@H](O)[C@H](O[C@](C)(C=C)CCCC(C)C(=O)O[C@H]2C[C@]3(C(=O)O[C@@H]4O[C@H](CO)[C@@H](O)[C@H](O)[C@H]4O[C@@H]4O[C@@H](C)[C@H](O[C@@H]5O[C@@H](CO)[C@H](O)[C@H]5O)[C@@H](O[C@@H]5O[C@H](CO)[C@@H](O)[C@H](O)[C@H]5O)[C@H]4O)CC[C@]4(C)C(=CC[C@@H]5[C@@]6(C)CC[C@H](O[C@@H]7O[C@H](CO[C@@H]8O[C@H](C)[C@H](O)[C@H](O)[C@H]8O[C@@H]8OC[C@@H](O)[C@H](O)[C@H]8O)[C@@H](O)[C@H](O)[C@H]7O)C(C)(C)[C@@H]6CC[C@]54C)[C@@H]3CC2(C)C)O[C@@H]1C` (some centres undefined), the concentration for half-maximal inhibition (IC50) is 1300 nM in the data set with A549; 1700 nM with AZ-521 cell line; 2500 nM with WI-38; 900 nM with HL-60; 400 nM with SK-BR-3. Moreover, the Ratio with B16-F10 [1] is 0.42; in the data set on B16-F10 [4], 0.69. Besides, in [2], the “Ratio IC50” value came out at 1.8. Besides, the Activity in the data set with B16-F10 [3] is 74.3%; in the data set on B16-F10 [6], 42.5%. Besides, the viability at 10 µM in data set [5] was 107%. In addition, the viability at 100 µM in data set [7] was 102%.
For `OC[C@H]1O[C@@H](Oc2ccc(O)cc2)[C@H](O)[C@@H](O)[C@@H]1O` [ARBUTIN], the Ratio turned out to be 0.81 in the data set on B16-F10 [1] and 0.91 in the data set on B16-F10 [4]. Besides, the Activity in the data set on B16-F10 [3] is on record as 92.7%; in the data set with B16-F10 [6] it was 81.5%. Further, the viability at 10 µM in [5] was found to be 102%. Further, the viability at 100 µM in data set [7] came out at 101%.
